Laboratory results taken from ChEMBL document CHEMBL3860061, “A Novel Parkinson's Disease Drug Candidate with Potent Anti-neuroinflammatory Effects through the Src Signaling Pathway” (J Med Chem, 2016).
Active and inactive are the calls of the source.

Key:
Mus musculus [1] = assay: Antineuro-inflammatrory activity in alpha-syn A53T transgenic B6C3H mouse assessed as decrease in TNF-alpha level in midbrain at 10 to 20 mg/kg dosed once daily for 12 consecutive weeks by ELISA; format: functional, organism-based
In short: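 Male B6;C3H mice expressing mutant α-syn (A53T), from 4 months old, given agent (5, 10, 20 mg/kg) or L-DOPA 20 mg/kg in 0.5% CMC-Na once daily for 12 weeks. Wild-type controls received vehicle. Midbrain homogenised in non-denaturing lysis buffer with protease inhibitor; IL-1β or TNF-α measured by ELISA, n = 6, mean ± SD.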

Mus musculus [2] = assay: Increase in dopamine level in striatum of MPTP-induced subacute C57/BL mouse Parkinson's disease model at 10 to 20 mg/kg […] dosed 30 mins prior to each MPTP injection for 5 days and administered continously for 7 days post last MPTP dose by HPLC analysis; format: functional, organism-based
In short: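 Sub-acute model: male C57/BL mice given MPTP·HCl 30 mg/kg i.p. for 5 days. Agent (5–20 mg/kg) or L-DOPA 20 mg/kg in 0.5% CMC-Na dosed 30 min before each injection, then for 7 more days. Striatum sonicated in 0.6 N perchloric acid, centrifuged, phosphate/citrate/EDTA solution added, recentrifuged; dopamine by HPLC, n = 8.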

[3] = molecular target: Proto-oncogene tyrosine-protein kinase Src (Rattus norvegicus) (UniProt Q9WUD9); assay: Inhibition of Src in Sprague-Dawley rat primary mixed mesecephalic neuron/glial cells assessed as suppression of LPS-induced microglia activation by measuring Iba-1 expression at 10 uM preincubated for 1 hr followed by LPS challenge measured after 24 hrs
Sequence of Proto-oncogene tyrosine-protein kinase Src (Rattus norvegicus) (Q9WUD9 2-536 limits assumed): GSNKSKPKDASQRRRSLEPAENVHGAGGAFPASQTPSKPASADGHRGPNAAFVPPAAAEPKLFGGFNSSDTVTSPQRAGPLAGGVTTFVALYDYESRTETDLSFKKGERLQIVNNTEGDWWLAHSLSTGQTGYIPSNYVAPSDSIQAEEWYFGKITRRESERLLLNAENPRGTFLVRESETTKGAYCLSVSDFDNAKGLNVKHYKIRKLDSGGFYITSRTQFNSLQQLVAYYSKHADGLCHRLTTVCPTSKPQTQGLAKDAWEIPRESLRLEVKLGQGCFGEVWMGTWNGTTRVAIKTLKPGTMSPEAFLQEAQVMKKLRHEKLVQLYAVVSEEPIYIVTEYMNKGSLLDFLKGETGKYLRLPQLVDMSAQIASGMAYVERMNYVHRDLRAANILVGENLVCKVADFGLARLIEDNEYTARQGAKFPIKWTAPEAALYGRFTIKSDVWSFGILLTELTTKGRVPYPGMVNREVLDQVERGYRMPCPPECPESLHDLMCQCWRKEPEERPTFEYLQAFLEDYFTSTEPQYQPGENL

Mus musculus [4] = assay: Effect on Src protein expression level in midbrain of MPTP/probenecid-induced chronic C57/BL mouse Parkinson's disease model at 5 to 20 mg/kg dosed once daily for 7 weeks post 10 doses of MPTP/probenecid for 5 weeks by Western blot analysis; format: functional, organism-based
Mus musculus [5] = assay: Effect on GSK3beta protein expression level in midbrain of MPTP/probenecid-induced chronic C57/BL mouse Parkinson's disease model at 5 to 20 mg/kg dosed once daily for 7 weeks post 10 doses of MPTP/probenecid for 5 weeks by iTRAQ-labelled 2D-LC/MS/MS analysis; format: functional, organism-based
Mus musculus [6] = assay: In vivo inhibition of Src in MPTP/probenecid-induced chronic C57/BL mouse Parkinson's disease model assessed as effect on PTEN expression level in midbrain at 5 to 20 mg/kg co-administered with L-DOPA once in a day for 7 weeks post 10 doses of MPTP for 5 weeks by Western blot analysis; format: functional, organism-based
Mus musculus [7] = assay: Effect on GSK3beta protein expression level in midbrain of MPTP/probenecid-induced chronic C57/BL mouse Parkinson's disease model at 5 to 20 mg/kg dosed once daily for 7 weeks post 10 doses of MPTP/probenecid for 5 weeks by Western blot analysis; format: functional, organism-based
Mus musculus [8] = assay: Neuroprotective activity in MPTP-induced subacute C57/BL mouse Parkinson's disease model assessed as improvement in motor behavior at 5 to 20 mg/kg […] dosed 30 mins prior to each MPTP injection for 5 days and administered continously for 7 days post last MPTP dose by pole test; format: functional, organism-based
In short: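 Sub-acute MPTP model (30 mg/kg i.p. × 5 days) in male C57/BL mice. Agent (5–20 mg/kg) or L-DOPA 20 mg/kg given 30 min before each injection and for 7 days after. Rotarod at 14 rpm, up to 120 s, fall latency over three trials 1 h apart. Pole test: 50 cm pole, descent scored 1–5, two trials 1 h apart, pre-trained. n = 15.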

Mus musculus [9] = assay: Neuroprotective activity in MPTP/probenecid-induced chronic C57/BL mouse Parkinson's disease model assessed as improvement in motor behavior at 5 to 20 mg/kg dosed once daily for 7 weeks post 10 doses of MPTP/probenecid for 5 weeks measured after last MPTP/probenecid dose by pole test; format: functional, organism-based
In short: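 Chronic MPTP/probenecid model (10 doses over 5 weeks), then agent (5–20 mg/kg) or L-DOPA 20 mg/kg daily for 7 weeks. Rotarod at 14 rpm, up to 120 s, fall latency from three trials 1 h apart. Pole test: gauze-wrapped 50 cm pole, descent scored 1–5, two trials 1 h apart after pre-training. n = 15.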

Mus musculus [10] = assay: Effect on Src protein expression level in midbrain of MPTP/probenecid-induced chronic C57/BL mouse Parkinson's disease model at 5 to 20 mg/kg dosed once daily for 7 weeks post 10 doses of MPTP/probenecid for 5 weeks by iTRAQ-labelled 2D-LC/MS/MS analysis; format: functional, organism-based
Mus musculus [11] = assay: In vivo inhibition of Src in MPTP/probenecid-induced chronic C57/BL mouse Parkinson's disease model assessed as effect on NOS1 expression level in midbrain at 5 to 20 mg/kg dosed once daily for 7 weeks post 10 doses of MPTP/probenecid for 5 weeks by iTRAQ-labelled 2D-LC/MS/MS analysis; format: functional, organism-based
[12] = molecular target: Proto-oncogene tyrosine-protein kinase Src (Rattus norvegicus) (UniProt Q9WUD9); assay: Inhibition of Src in Sprague-Dawley rat primary mixed mesecephalic neuron/glial cells assessed as suppression of LPS-induced IL-1beta expression at 10 uM preincubated for 1 hr followed by LPS challenge measured after 5 hrs by ELISA
In short: (§1)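 Mixed mesencephalic neuron/glia cultures from E14 Sprague-Dawley rats, used at 7 days. Agent at 10 µM added 1 h before LPS 100 ng/mL; IL-1β and TNF-α in medium measured by ELISA after 5 h, n = 6.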

Mus musculus [13] = assay: In vivo inhibition of Src in MPTP/probenecid-induced chronic C57/BL mouse Parkinson's disease model assessed as effect on Akt expression level in midbrain at 5 to 20 mg/kg […] once in a day for 7 weeks post 10 doses of MPTP for 5 weeks by Western blot analysis; format: functional, organism-based
[14] = molecular target: Proto-oncogene tyrosine-protein kinase Src (Rattus norvegicus) (UniProt Q9WUD9); assay: Inhibition of Src in Sprague-Dawley rat primary mixed mesecephalic neuron/glial cells assessed as suppression of LPS-induced TNFalpha expression at 10 uM preincubated for 1 hr followed by LPS challenge measured after 5 hrs by ELISA; in short: as §1
[15] = molecular target: Proto-oncogene tyrosine-protein kinase Src (Rattus norvegicus) (UniProt Q9WUD9); assay: Inhibition of SRC in Sprague-Dawley rat primary mixed mesecephalic neuron/glial cells assessed as protection against LPS-induced dopaminergic neuro-toxicity by measuring TH expression at 10 uM preincubated for 1 hr followed by LPS challenge measured after 7 days by Western blot analysis
In short: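 Mixed mesencephalic neuron/glia cultures from E14 Sprague-Dawley rats, used at 7 days. Agent at 10 µM added 1 h before LPS 100 ng/mL; TH measured by Western blot after 7 days, n = 4.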

COc1cc(OC)c(CN[C@@H](CO)C(=O)O)c(OC)c1
active: Activity (Mus musculus [1]) | Activity (Mus musculus [2]) | inhibition [3] | Activity (Mus musculus [4]) | Activity (Mus musculus [5]) | inhibition (Mus musculus [6]) | Activity (Mus musculus [7]) | Activity (Mus musculus [8]) | Activity (Mus musculus [9]) | Activity (Mus musculus [10]) | inhibition (Mus musculus [11]) | inhibition [12] | inhibition (Mus musculus [13]) | inhibition [14] | inhibition [15]
